Measurements taken from ChEMBL document CHEMBL1667754, “Synthesis and biological activity of pyrazolothienotetrahydroisoquinoline and [1,2,4]triazolo[3,4-a]thienotetrahydroisoquinoline derivatives” (2011).

Assays:
[1] = test system: Scopulariopsis brevicaulis; experiment: Antifungal activity against Scopulariopsis brevicaulis at 2% by disc diffusion assay
Geotrichum candidum = experiment: Antifungal activity against Geotrichum candidum at 2% by disc diffusion assay
Micrococcus luteus = experiment: Antibacterial activity against Micrococcus luteus at 50 uL/well by well diffusion assay; type: functional
Summary of the method: (§1)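 Bauer-type diffusion assay. Test compounds were at 2% in DMSO. The read-out was the diameter (mm) of the inhibition zone, with chloramphenicol as the reference agent.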

Candida albicans = experiment: Antifungal activity against Candida albicans at 200 ug/disc by disc diffusion assay
Fusarium oxysporum = experiment: Antifungal activity against Fusarium oxysporum at 2% by disc diffusion assay
Aspergillus niger = experiment: Antifungal activity against Aspergillus niger at 2% by disc diffusion assay
Escherichia coli = experiment: Antibacterial activity against Escherichia coli at 50 uL/well by well diffusion assay; type: functional
Summary of the method: as §1

Trichophyton rubrum = experiment: Antifungal activity against Trichophyton rubrum at 50 uL/well by well diffusion assay; type: functional
Summary of the method: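 Agar discs (10 mm) carrying spores and hyphae were shaken in sterile distilled water. 1 mL of the spore suspension was plated and mixed with 15 mL molten SDA, then left to set. Compounds were at 2% in DMSO, applied per Bauer's diffusion method. The read-out was the inhibition zone (mm).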

Pseudomonas aeruginosa = experiment: Antibacterial activity against Pseudomonas aeruginosa at 200 ug/disc by disc diffusion assay
Aspergillus flavus = experiment: Antifungal activity against Aspergillus flavus at 2% by disc diffusion assay
Bacillus cereus = experiment: Antibacterial activity against Bacillus cereus at 200 ug/disc by disc diffusion assay
Serratia marcescens = experiment: Antibacterial activity against Serratia marcescens at 200 ug/disc by disc diffusion assay
Staphylococcus aureus = experiment: Antibacterial activity against Staphylococcus aureus at 200 ug/disc by disc diffusion assay

| SMILES | diameter of the inhibition zone (DIZ) [1] [mm] | diameter of the inhibition zone (DIZ) (Geotrichum candidum) [mm] | diameter of the inhibition zone (DIZ) (Micrococcus luteus) [mm] | diameter of the inhibition zone (DIZ) (Candida albicans) [mm] | diameter of the inhibition zone (DIZ) (Fusarium oxysporum) [mm] | diameter of the inhibition zone (DIZ) (Aspergillus niger) [mm] | diameter of the inhibition zone (DIZ) (Escherichia coli) [mm] | diameter of the inhibition zone (DIZ) (Trichophyton rubrum) [mm] | diameter of the inhibition zone (DIZ) (Pseudomonas aeruginosa) [mm] | diameter of the inhibition zone (DIZ) (Aspergillus flavus) [mm] | diameter of the inhibition zone (DIZ) (Bacillus cereus) [mm] | diameter of the inhibition zone (DIZ) (Serratia marcescens) [mm] | diameter of the inhibition zone (DIZ) (Staphylococcus aureus) [mm] |
| --- | --- | --- | --- | --- | --- | --- | --- | --- | --- | --- | --- | --- | --- |
| Cc1cc(C)n(-c2[nH]c(=S)c(C#N)c3c2CCCC3)n1 | 0 | 0 | 0 | 0 | 0 | 0 | 0 | 0 | 0 | 0 | 16 | 0 | 8 |
| CC(=O)CSc1c(C#N)c2c(c3nncn13)CCCC2 | 0 | 0 | 12 | 0 | 0 | 0 | 8 | 0 | 0 | 0 | 12 | 12 | 10 |
| N#Cc1sc2c(c1N)c1c(c3nncn32)CCCC1 | 0 | 0 | 0 | 0 | 0 | 0 | 0 | 0 | 0 | 0 | 11 | 11 | 9 |
| Cc1cc(C)n(-c2nc(SCC(N)=O)c(C#N)c3c2CCCC3)n1 | 0 | 0 | 0 | 0 | 0 | 8 | 0 | 0 | 0 | 0 | 0 | 0 | 10 |
| Cc1cc(C)n(-c2nc(SCC#N)c(C#N)c3c2CCCC3)n1 | 0 | 10 | 0 | 12 | 8 | 8 | 0 | 0 | 0 | 0 | 8 | 10 | 8 |
| N#CCSc1c(C#N)c2c(c3nncn13)CCCC2 | 0 | 0 | 11 | 0 | 0 | 0 | 8 | 0 | 0 | 0 | 12 | 12 | 10 |
| Nc1c(C(=O)c2ccccc2)sc2c1c1c(c3nncn32)CCCC1 | 8 | 8 | 11 | 11 | 0 | 13 | 10 | 0 | 0 | 15 | 0 | 0 | 0 |
| N#Cc1c2c(c(NN)[nH]c1=S)CCCC2 | 0 | 0 | 14 | 12 | 13 | 12 | 14 | 17 | 0 | 10 | 20 | 0 | 11 |
| NC(=O)c1sc2c(c1N)c1c(c3nncn32)CCCC1 | 0 | 0 | 0 | 0 | 0 | 0 | 0 | 0 | 0 | 0 | 10 | 0 | 8 |
| CCOC(=O)c1sc2c(c1N)c1c(c3nncn32)CCCC1 | 0 | 0 | 0 | 10 | 0 | 0 | 11 | 0 | 0 | 8 | 8 | 10 | 10 |
| CC(=O)CSc1nc(-n2nc(C)cc2C)c2c(c1C#N)CCCC2 | 0 | 8 | 0 | 10 | 10 | 0 | 13 | 17 | 0 | 0 | 0 | 8 | 0 |
